Source: ChEMBL document CHEMBL2069211, “Busseihydroquinones A-D from the roots of Pentas bussei” (J Nat Prod, 2012)
Activity calls are given as the source filed them. The rule behind the calls is not given here.

How the values were obtained:
[1] = Selectivity index, ratio of LD50 for human MCF7 cells to IC50 for chloroquine-sensitive Plasmodium falciparum D6; format: toxicity, cell-based; settings: read-out: Selectivity Index
Summary of the method: (§1)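 The selectivity index is the MCF-7 LD50 (48 h PrestoBlue assay) divided by the P. falciparum IC50 (SYBR Green I assay) for the same strain.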

Staphylococcus aureus = test: Antimicrobial activity against Staphylococcus aureus at 0.1 mg/disc incubated for 24 to 72 hrs by disc diffusion assay; format: functional, organism-based
Summary of the method: (§2)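 Paper discs loaded with sample are laid on seeded agar plates, in triplicate under sterile conditions. Incubation is at 37 °C for E. coli, S. aureus and C. albicans, and at 25 °C for A. niger. Streptomycin (bacteria) and nystatin (fungi) serve as standards at 0.1 mg/100 μL. Sample solvents serve as controls.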

Plasmodium falciparum [2] = test: Antiplasmodial activity against chloroquine-sensitive Plasmodium falciparum D6 by SYBR green I-based assay; format: functional, organism-based
Summary of the method: (§3)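 Drug susceptibility is measured with the SYBR Green I-based in vitro malaria assay. Chloroquine and mefloquine run alongside as reference drugs. IC50 is the mean of at least 3 independent experiments.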

Candida albicans = test: Antimicrobial activity against Candida albicans at 0.1 mg/disc incubated for 24 to 72 hrs by disc diffusion assay; format: functional, organism-based; summary of the method: as §2
[3] = Selectivity index, ratio of LD50 for human MCF7 cells to IC50 for chloroquine-resistant Plasmodium falciparum W2; format: toxicity, cell-based; settings: read-out: Selectivity Index; summary of the method: as §1
[4] = Toxicity against human MCF7 cells incubated for 48 hrs by PrestoBlue cell viability reagent based assay; settings: read-out: LD50
Summary of the method: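 MCF-7 cells are grown in DMEM with 10% FBS, 2 mM L-glutamine and penicillin/streptomycin at 37 °C in 5% CO2. They are seeded for exponential growth and preincubated 24 h. Drug or DMSO vehicle (0.1% or 1.0% v/v) is then added for 48 h. PrestoBlue absorbance is read at 570 nm (600 nm reference). Viability is expressed as % of vehicle, six replicates, with repeated independent experiments.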

Escherichia coli = test: Antimicrobial activity against Escherichia coli at 0.1 mg/disc incubated for 24 to 72 hrs by disc diffusion assay; format: functional, organism-based; summary of the method: as §2
Aspergillus niger = test: Antimicrobial activity against Aspergillus niger at 0.1 mg/disc incubated for 24 to 72 hrs by disc diffusion assay; format: functional, organism-based; summary of the method: as §2
Plasmodium falciparum [5] = test: Antiplasmodial activity against chloroquine-resistant Plasmodium falciparum W2 by SYBR green I-based assay; format: functional, organism-based; summary of the method: as §3

COc1cc(C(=O)O)c(O)c2ccc3c(c12)C=CC(C)(CCC=C(C)C)O3 (racemic) [BUSSEIHYDROQUINONE C]
selectivity ratio [1]: > 8.32
inhibition zone (IZ) (Staphylococcus aureus): inactive
IC50 (Plasmodium falciparum [2]): 32.6 µM
inhibition zone (IZ) (Candida albicans): inactive
selectivity ratio [3]: > 4.52
CC50 at 48 h [4]: > 272 µM
inhibition zone (IZ) (Escherichia coli): inactive
inhibition zone (IZ) (Aspergillus niger): inactive
IC50 (Plasmodium falciparum [5]): 60.1 µM

COC(=O)c1cc(OC)c2cc(O)c3c(c2c1O)C=CC(C)(CCC=C(C)C)O3 (racemic)
selectivity ratio [1]: 2.83
inhibition zone (IZ) (Staphylococcus aureus): inactive
IC50 (Plasmodium falciparum [2]): 30.6 µM
inhibition zone (IZ) (Candida albicans): inactive
selectivity ratio [3]: 1.02
CC50 at 48 h [4]: 86.4 µM
inhibition zone (IZ) (Escherichia coli): inactive
inhibition zone (IZ) (Aspergillus niger): inactive
IC50 (Plasmodium falciparum [5]): 85 µM

COc1cc(C(=O)O)c(O)c2ccc3c(c12)C=CC(C)(C)O3 [BUSSEIHYDROQUINONE B]
selectivity ratio [1]: 13.4
inhibition zone (IZ) (Staphylococcus aureus): inactive
IC50 (Plasmodium falciparum [2]): 27.8 µM
inhibition zone (IZ) (Candida albicans): inactive
selectivity ratio [3]: 2.96
CC50 at 48 h [4]: 374 µM
inhibition zone (IZ) (Escherichia coli): inactive
inhibition zone (IZ) (Aspergillus niger): inactive
IC50 (Plasmodium falciparum [5]): 126 µM

OC(c1cc(C(F)(F)F)nc2c(C(F)(F)F)cccc12)C1CCCCN1 (stereo unspecified) [MEFLOQUINE]
IC50 (Plasmodium falciparum [2]): 0.029 µM

COC(=O)c1cc(OC)c2cc(OC)c(OC)c(O)c2c1O [BUSSEIHYDROQUINONE A]
selectivity ratio [1]: 8.44
inhibition zone (IZ) (Staphylococcus aureus): inactive
IC50 (Plasmodium falciparum [2]): 36 µM
inhibition zone (IZ) (Candida albicans): inactive
selectivity ratio [3]: 2.11
CC50 at 48 h [4]: 304 µM
inhibition zone (IZ) (Escherichia coli): inactive
inhibition zone (IZ) (Aspergillus niger): inactive
IC50 (Plasmodium falciparum [5]): 144 µM

COc1cc(C(=O)O)c(O)c2ccc3c(c12)C=C1/C(=C(\C)C=O)CCC1(C)O3 (racemic) [BUSSEIHYDROQUINONE D]
selectivity ratio [1]: > 13.4
inhibition zone (IZ) (Staphylococcus aureus): inactive
IC50 (Plasmodium falciparum [2]): 19.6 µM
inhibition zone (IZ) (Candida albicans): inactive
selectivity ratio [3]: > 3.27
CC50 at 48 h [4]: > 262 µM
inhibition zone (IZ) (Escherichia coli): inactive
inhibition zone (IZ) (Aspergillus niger): inactive
IC50 (Plasmodium falciparum [5]): 80.1 µM
